MrgX1 agonist: agonists of human MrgX1 receptor; hit rate 0.44% among 310,000; B-score at 10 µM; Q96LB2; MrgX1-HEK293 cells, Fluo-4 calcium fluorescence, agonist mode; active compounds read high;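 active = calcium response B-score plate-corrected fluorescence ratio at least 3 library SD, with starting fluorescence B-score inside 5 SD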
Target sequence (Q96LB2 whole entry, looked up): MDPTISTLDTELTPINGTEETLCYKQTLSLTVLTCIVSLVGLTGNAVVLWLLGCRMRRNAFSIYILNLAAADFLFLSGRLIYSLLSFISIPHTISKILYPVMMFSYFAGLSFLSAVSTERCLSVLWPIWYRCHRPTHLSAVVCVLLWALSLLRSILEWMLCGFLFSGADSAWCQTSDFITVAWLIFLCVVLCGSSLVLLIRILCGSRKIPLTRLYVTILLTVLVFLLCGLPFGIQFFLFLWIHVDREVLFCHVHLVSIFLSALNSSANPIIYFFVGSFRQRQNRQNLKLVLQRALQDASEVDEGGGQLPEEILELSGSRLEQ
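times = overnight plating, then 30 min 37 °C plus 30 min room-temperature dye loading | assay system = stable human MrgX1 HEK293 cell line | input = fifteen thousand cells per well | signal = kinetic calcium dye fluorescence, Fluo-4 NW | dosing = compound delivered in addition one of three | read-out = B-scored fluorescence response ratio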
MrgX1 PAM: allosterically activates human MrgX1 receptor signaling. MrgX1-HEK293, Fluo-4 calcium flux, FDSS; active compounds read high. hit rate 0.63% among 310,000. B-score at 10 µM. Q96LB2;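 active = plate-corrected calcium response at least 3 library SD above typical, normal starting fluorescence, not activating the receptor alone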;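 note: compound read alongside a low EC10 to EC30 dose of BAM8-22 agonist; peak minus trough fluorescence over baseline measured at the second addition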
RGS4 act: RGS4 potentiation or activation; HEK293 M3R/inducible RGS4, carbachol calcium flux Fluo4; active compounds read low; B-score at 10 µM; hit rate 0.92% among 310,000; AID 463111;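 active = B-score of the integrated calcium signal more than 4 SD below the library mean, with starting fluorescence not abnormally high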;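 note: negative B-score means reduced calcium response which marks RGS4 activation or potentiation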
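Material: M3R-expressing HEK293 line, RGS4 induced by doxycycline | Schedule: Overnight RGS4 induction, 30 min dye load 37 °C, 20 min compound RT | Measured by: Fluo4 fluorescence kinetic imaging of calcium | Read-out: Integrated calcium ratio converted to B score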
PHOSPHO1 inh: inhibitors of human PHOSPHO1 phosphatase; Q8TCT1; recombinant PHOSPHO1, absorbance phosphatase assay; hit rate 1.1% among 290,000; AID 1565; inhibition, % at 13.3 µM; in the data active = inhibition above about 60%
MrgX1 antag: blocks BAM8-22 activation of human MrgX1 receptor. Q96LB2. MRGX1-HEK293 calcium flux, Fluo-4, BAM8-22 antagonism; active compounds read low. B-score at 10 µM. hit rate 1.3% among 310,000. AID 588676;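 active = calcium-response B-score plate-corrected more than 3 library SD below zero, starting fluorescence within 5 deviations, no agonist response on first addition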;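 note: peak minus trough fluorescence over baseline after final BAM8-22 challenge near maximal dose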
RGS4 block: inhibitors of human RGS4. hit rate 0.45% among 310,000. B-score at 10 µM. HEK293 M3R/RGS4 inducible, Fluo-4 calcium flux; active compounds read high; triggered by carbachol at its EC20;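 active = B-score, a plate-corrected calcium signal, over three deviations above library mean, with baseline fluorescence within five deviations of library mean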;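 note: RGS4 expression induced by doxycycline in cells with stable M3 receptor; B-score is computed from the integrated fluorescence ratio over baseline after carbachol; higher B-score means a larger calcium signal and so more RGS4 inhibition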
* hit, by the source's call; i = inactive; . = no result given. The list is not random: actives were taken first. Their share in the collection is about 4.5%.

SMILES | MrgX1 agonist | MrgX1 PAM | RGS4 act | PHOSPHO1 inh | MrgX1 antag | RGS4 block
CCn1c(=O)c(C(=O)CN2CCN(S(=O)(=O)c3ccc(C)cc3C)CC2)c(N)n(Cc2ccccc2)c1=O | i | i | i | -18.8 | i | i
OC(CC#CCN1CCOCC1)(c1ccccc1)c1ccccc1 | i | i | i | 23.5 | i | i
O=C(COC(=O)/C=C/c1cccc([N+](=O)[O-])c1)NCc1ccc2c(c1)OCO2 | i | i | i | 24.1 | i | i
Nc1ncc2c(n1)-c1ccoc1CC2 | i | i | i | 39.4 | i | i
O=c1c2c(-c3ccccc3)csc2ncn1/N=C/c1ccc(O)c([N+](=O)[O-])c1 | i | i | i | -9.7 | i | i
O=C(Nc1ccncc1)c1cccc(S(=O)(=O)N2CCCC2)c1 | i | i | i | 52.7 | i | i
Nc1nnc(SCC(=O)OCc2ccc(F)cc2)s1 | i | i | i | 3.5 | i | i
COc1ccc(/C=C2\Oc3cc(OCC(=O)N4CCC[C@H]4CO)ccc3C2=O)c(OC)c1 | i | i | i | 34.3 | i | i
O=C(NCc1ccco1)c1cc([N+](=O)[O-])cc([N+](=O)[O-])c1 | i | i | i | 0.3 | i | i
COCCn1c(C)cc(C(=O)CSc2nc3ccccc3s2)c1C | i | i | i | 7.2 | i | i
CCN(CC)C(=O)Oc1ccc2oc(=O)cc(-c3cc4cccc(OC)c4o3)c2c1 | i | i | -7.21* | 27.9 | i | i
COc1ccccc1-c1nc(SCC(=O)Nc2cc(C)on2)c2c(=O)n(C)c(=O)n(C)c2n1 | i | i | i | 65.4* | i | i
Cc1ccc(CN(C)C(=O)c2cc(COc3ccc(F)cc3Cl)on2)o1 | i | i | i | 42.9 | i | i
CC(C)(C)NC(=O)CN(C(=O)CCC(=O)Nc1nccs1)c1cccc(C(F)(F)F)c1 | i | i | i | 60.0* | i | i
CCN1C(=O)[C@@H]2Cc3c([nH]c4ccccc34)C(c3ccc(OC)cc3)N2C1=S (stereo partly drawn) | i | i | i | 14.0 | -4.55* | i
CSc1nc(SCCO)c2sc3nc(-c4ccco4)c4c(c3c2n1)CC(C)(C)OC4 | . | . | i | 76.4* | . | i
COc1ccc(-c2n[nH]c(=S)n2C2CCCCC2)cc1 | i | i | i | 100.1* | i | i
COc1ccc(C(=O)C2CC2c2ccc3c(c2)OCO3)cc1 (stereo not drawn) | i | i | i | 16.3 | i | i
O=C(/C=C/c1ccc([N+](=O)[O-])s1)N1CCCC1 | i | i | i | 41.7 | -4.61* | i
S=C(Nc1cccc(Cl)c1)Nc1ccccc1Oc1ccccc1 | i | i | i | 20.2 | -5.83* | i
O=S(=O)(c1ccc(Br)cc1)N1CCCN(Cc2ccccc2F)CC1 | i | i | -7.37* | -17.0 | i | i
O=C(C[n+]1cc(-c2ccc(Cl)cc2)n2c1CCC2)N1c2ccccc2Sc2ccccc21 | i | i | -7.6* | -8.8 | i | i
O=C(c1nnsc1S(=O)(=O)c1ccc(Cl)cc1)N1CCOCC1 | . | . | i | 31.7 | . | i
OCCNCCOc1ccccc1F | i | i | i | 17.4 | i | i
CCCCN=Cc1c(C)[nH]n(-c2ccccc2)c1=S | i | i | i | 68.5* | i | i
COC(=O)c1ccccc1-c1ccc(C(c2c(C)[nH][nH]c2=O)c2c(C)[nH][nH]c2=O)o1 | i | i | i | -7.9 | i | i
COc1ccc(NC(=O)C(C)Sc2ccccc2)cc1 (stereo not drawn) | i | i | i | 62.5* | i | i
Cn1cccc1CC(=O)N/N=C/c1ccc(Cl)cc1 | i | 10.9* | i | -3.1 | i | i
